# Test results published in ChEMBL document CHEMBL1140496, “Discovery of N-phenyl nicotinamides as potent inhibitors of Kdr” (Bioorg Med Chem Lett, 2007).
# Experiments:
# [1] = target: T1, Vascular endothelial growth factor receptor 2 (Homo sapiens, UniProt P35968); experiment: Inhibition of phosphorylated-Kdr after 30 mins
# [2] = target: T1, Vascular endothelial growth factor receptor 2; experiment: Inhibition of unphosphorylated-Kdr after 30 mins
# HUVEC [3] = experiment: Antiproliferative activity against bFGF-driven HUVEC; format: functional, cell-based; conditions: Homo sapiens
# HUVEC [4] = experiment: Antiproliferative activity against VEGF-driven HUVEC; format: functional, cell-based; conditions: Homo sapiens
# [5] = Clearance in rat at 100 mg/kg; format: ADME, organism-based; parameters: dose 100 mg/kg; conditions: in vivo
# [6] = Bioavailability in rat at 100 mg/kg; format: ADME, organism-based; conditions: in vivo
# A-431 = experiment: Antitumor activity in A431 cells xenografted po dosed nude mouse assessed as delay in disease progression administered twice daily; format: functional, organism-based; conditions: Homo sapiens
# In short: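 Nude mice bearing A431 human […] epidermoid carcinoma xenografts received oral doses twice daily at 37.5, 75 or 150 mg/kg, against vehicle. Tumor size (cubic mm) was followed from about day 5 to day 23, with percent body weight also tracked. Groups were compared by p-values.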
# [7] = AUC in rat at 100 mg/kg; format: ADME, organism-based; parameters: dose 100 mg/kg; conditions: plasma
# T1 sequence (P35968 whole entry): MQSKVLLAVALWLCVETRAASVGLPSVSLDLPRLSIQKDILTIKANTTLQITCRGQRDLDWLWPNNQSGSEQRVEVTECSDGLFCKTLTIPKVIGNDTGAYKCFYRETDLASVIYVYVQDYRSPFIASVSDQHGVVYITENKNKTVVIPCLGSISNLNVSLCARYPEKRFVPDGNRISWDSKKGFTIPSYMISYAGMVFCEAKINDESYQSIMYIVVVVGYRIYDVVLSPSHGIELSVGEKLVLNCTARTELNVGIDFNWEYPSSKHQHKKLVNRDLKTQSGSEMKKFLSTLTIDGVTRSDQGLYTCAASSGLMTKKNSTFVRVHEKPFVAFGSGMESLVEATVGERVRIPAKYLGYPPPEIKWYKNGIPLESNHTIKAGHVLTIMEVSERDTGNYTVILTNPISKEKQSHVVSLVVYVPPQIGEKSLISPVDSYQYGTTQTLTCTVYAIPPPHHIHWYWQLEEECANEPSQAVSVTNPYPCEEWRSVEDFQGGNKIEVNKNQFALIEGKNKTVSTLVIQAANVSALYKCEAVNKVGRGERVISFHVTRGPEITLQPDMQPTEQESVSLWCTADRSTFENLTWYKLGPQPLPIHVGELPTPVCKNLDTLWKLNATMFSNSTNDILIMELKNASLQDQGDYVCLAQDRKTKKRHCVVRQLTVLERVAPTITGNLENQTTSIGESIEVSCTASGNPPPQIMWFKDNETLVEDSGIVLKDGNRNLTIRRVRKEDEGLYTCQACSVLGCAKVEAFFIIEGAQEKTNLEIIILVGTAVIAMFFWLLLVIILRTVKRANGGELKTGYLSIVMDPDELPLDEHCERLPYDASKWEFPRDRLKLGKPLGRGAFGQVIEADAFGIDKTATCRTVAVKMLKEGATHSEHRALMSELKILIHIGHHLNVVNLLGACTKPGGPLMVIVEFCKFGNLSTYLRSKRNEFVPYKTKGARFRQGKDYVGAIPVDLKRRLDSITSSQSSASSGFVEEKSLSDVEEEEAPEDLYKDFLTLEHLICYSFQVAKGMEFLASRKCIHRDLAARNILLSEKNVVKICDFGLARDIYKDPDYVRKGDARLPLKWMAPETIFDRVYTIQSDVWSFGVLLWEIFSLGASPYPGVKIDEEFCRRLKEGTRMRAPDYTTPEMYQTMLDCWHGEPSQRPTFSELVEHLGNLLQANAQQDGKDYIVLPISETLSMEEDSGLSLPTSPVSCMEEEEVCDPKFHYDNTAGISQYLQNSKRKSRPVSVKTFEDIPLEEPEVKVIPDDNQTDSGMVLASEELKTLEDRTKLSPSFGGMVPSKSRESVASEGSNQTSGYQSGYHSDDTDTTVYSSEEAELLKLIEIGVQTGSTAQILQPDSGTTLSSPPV
compound,measurement,setting,value
O=C(Nc1ccc(C2CCCCC2)cc1)c1cccnc1NCc1ccncc1,Ki,[1],2 nM
O=C(Nc1ccc(Cl)cc1)c1cc(Br)cnc1NCc1ccncc1,Ki,[1],490 nM
O=C(Nc1ccc(Oc2ccccc2)cc1)c1cccnc1NCc1ccc(F)cc1,Ki,[1],135 nM
CCc1cccc(NC(=O)c2cccnc2NCc2ccncc2)c1,Ki,[1],106 nM
O=C(Nc1cc(C(F)(F)F)cc(C(F)(F)F)c1)c1cccnc1NCc1ccncc1,Ki,[1],8 nM
O=C(Nc1ccc(Cl)cc1)c1sccc1NCc1ccncc1,Ki,[2],120 nM
O=C(Nc1ccc(Cl)cc1)c1ccccc1NCc1ccncc1,Ki,[1],15 nM
CCOC(=O)c1coc(-c2cccc(NC(=O)c3cccnc3NCc3ccncc3)c2)c1,Ki,[1],29 nM
O=C(Nc1ccc(OC(F)(F)F)cc1)c1cccnc1NCc1ccncc1,Ki,[1],23 nM
Cc1ccc(C(=O)Nc2ccc(Cl)cc2)c(NCc2ccncc2)n1,Ki,[2],> 10000 nM
O=C(Nc1cccc(Cl)c1)c1cccnc1NCc1ccncc1,IC50,HUVEC [3],> 1000 nM
same,IC50,HUVEC [4],40 nM
same,Ki,[1],2 nM
O=C(Nc1ccc(Cl)cc1)c1cccnc1NCc1ccncc1,clearance,[5],73.3 mL/min/kg
same,bioavailability,[6],45%
same,IC50,HUVEC [3],> 1000 nM
same,IC50,HUVEC [4],8 nM
same,Ki,[2],8 nM
same,Activity,A-431,Dose-dependent effect
same,AUC,[7],20000 ng·h/mL
O=C(Nc1ccc(Oc2ccccc2)cc1)c1cccnc1Nc1ccc2cn[nH]c2c1,Ki,[1],70 nM
O=C(Nc1ccc(Cl)cc1)C1CCCCC1NCc1ccncc1 (configuration not stated),Ki,[1],> 10000 nM
O=C(Nc1ccc(C(F)(F)F)cc1)c1cccnc1NCc1ccncc1,Ki,[1],9 nM
O=C(Nc1ccc(Cl)cc1)c1cncnc1NCc1ccncc1,Ki,[1],140 nM
O=C(Nc1ccc(Oc2ccccc2)cc1)c1cccnc1Nc1csc2ccccc12,Ki,[1],> 20000 nM
O=C(Nc1ccc(Cl)c(Cl)c1)c1cccnc1NCc1ccncc1,Ki,[1],17 nM
O=C(Nc1ccccc1Oc1ccccc1)c1cccnc1NCc1ccncc1,Ki,[1],> 20000 nM
CC(O)c1cccc(NC(=O)c2cccnc2NCc2ccncc2)c1 (configuration not stated),Ki,[1],> 6660 nM
CN1CCN(c2ccc(NC(=O)c3cccnc3NCc3ccncc3)cc2)CC1,Ki,[1],> 6660 nM
O=C(Nc1ccc(Oc2ccccc2)cc1)c1cccnc1NCc1ccc2c(c1)OCO2,Ki,[1],38 nM
O=C(Nc1ccc(Cl)cc1)c1ncccc1NCc1ccncc1,Ki,[1],> 10000 nM
O=C(Nc1ccc(Cl)c(C(F)(F)F)c1)c1cccnc1NCc1ccncc1,Ki,[1],4 nM
